Measurements taken from paper PMC11758009 (Scientific Reports, 2025).

How the values were obtained:
[1] = tested on: LAT1, LAT2, LAT3, LAT4, B^0AT1, ATB^0,+; details: cited from earlier work
LAT2 = LAT2 (Homo sapiens, UniProt Q9UHI5); assay: Xenopus oocyte expression system, L-[14C]alanine uptake by LAT2; format: cell-based; details: 1 and 10 µM compound; 50 µM substrate; 30 min
Outline: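 Defolliculated Xenopus laevis oocytes were injected with polyadenylated human LAT2 cRNA (25 ng/oocyte) plus equimolar 4F2hc cRNA. Water-injected oocytes served as controls. After 2–4 days, oocytes took up 50 µM ¹⁴C-labelled substrate for 30 min at room temperature, with or without test compound, in ND96 (pH 7.5) or its Na⁺-free choline chloride version. Radioactivity was determined by liquid scintillation counting.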

SNAT4 = SNAT4 (Homo sapiens, UniProt Q969I6); assay: Xenopus oocyte expression system, L-[14C]alanine uptake by SNAT4; format: cell-based; details: 10 µM compound; 50 µM substrate; 30 min; ND96
Outline: (§1)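 Defolliculated Xenopus laevis oocytes injected with transporter cRNA (25 ng/oocyte), assayed 2–4 days after injection. Uptake at room temperature of 50 µM radiolabelled substrate with test compound at 1 or 10 µM. Buffers were ND96 (pH 7.5) for Na⁺-dependent transport, or a Na⁺-free version with choline chloride. Scintillation counting; mean ± S.D., n = 5–13, three independent oocyte batches.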

LAT3 = LAT3 (Homo sapiens, UniProt O75387); assay: Xenopus oocyte expression system, L-[14C]leucine uptake by LAT3; format: cell-based; details: 1 and 10 µM compound; 50 µM substrate; 30 min
Outline: as §1

y^+LAT2 = y^+LAT2 (Homo sapiens, UniProt Q92536); assay: Xenopus oocyte expression system, L-[14C]leucine uptake by y+LAT2; format: cell-based; details: 1 and 10 µM compound; 50 µM substrate; 30 min; ND96
Outline: (§2)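 Defolliculated Xenopus laevis oocytes injected with transporter cRNA (25 ng/oocyte) plus equimolar 4F2hc cRNA, and assayed 2–4 days later. Uptake of 50 µM L-[¹⁴C]leucine at room temperature with test compound at 1 or 10 µM. Buffers were ND96 (pH 7.5) or a Na⁺-free version with choline chloride in place of NaCl. Scintillation counting; mean ± S.D., n = 5–13, three oocyte batches.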

B^0AT1 = B^0AT1 (Homo sapiens, UniProt Q695T7); assay: Xenopus oocyte expression system, L-[14C]leucine uptake by B0AT1; format: cell-based; details: 1 and 10 µM compound; 50 µM substrate; 30 min; ND96
Outline: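 B⁰AT1 cRNA (25 ng/oocyte) co-injected with equimolar collectrin cRNA into defolliculated Xenopus laevis oocytes, assayed 2–4 days later. Uptake of 50 µM L-[¹⁴C]leucine over 30 min at room temperature in ND96 (pH 7.5), with test compound at 1 or 10 µM. Water-injected oocytes served as controls. Scintillation counting; mean ± S.D., n = 5–13, three oocyte batches.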

y^+LAT1 = y^+LAT1 (Homo sapiens, UniProt Q9UM01); assay: Xenopus oocyte expression system, L-[14C]leucine uptake by y+LAT1; format: cell-based; details: 1 and 10 µM compound; 50 µM substrate; 30 min; ND96
Outline: as §2

S2-LAT2 cells = details: LAT2-expressing cells; cited from earlier work
ASCT2 = ASCT2 (Homo sapiens, UniProt Q15758); assay: Xenopus oocyte expression system, L-[14C]alanine uptake by ASCT2; format: cell-based; details: 1 and 10 µM compound; 50 µM substrate; 30 min; ND96
Outline: as §1

[2] = liver; cited from earlier work
b^0,+ = assay: Xenopus oocyte expression system, L-[14C]cystine uptake by b0,+; format: cell-based; details: 1 and 10 µM compound; 50 µM substrate; 30 min; Na+-free
Outline: (§3)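 Defolliculated Xenopus laevis oocytes injected with transporter cRNA (25 ng/oocyte) or with water as control, assayed 2–4 days after injection. Uptake over 30 min at room temperature of 50 µM labelled substrate: L-[¹⁴C]leucine for ATB0,+, L-[¹⁴C]tyrosine for TAT1, L-[¹⁴C]cystine for b0,+. Test compound at 1 or 10 µM. Scintillation counting; mean ± S.D., n = 5–13, three oocyte batches.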

SNAT5 = SNAT5 (Homo sapiens, UniProt Q8WUX1); assay: Xenopus oocyte expression system, L-[14C]glutamine uptake by SNAT5; format: cell-based; details: 1 and 10 µM compound; 50 µM substrate; 30 min; ND96
Outline: as §1

biliary tract cancer = details: phase II, patients with biliary tract cancer; cited from earlier work
LAT1 [3] = molecular target: T1, LAT1 (Homo sapiens, UniProt Q01650); assay: Temperature-dependent uptake of 14C-labeled compound in HEK293-hLAT1 cells; format: cell-based; details: 1 µM 14C-labeled compound, 1 min, 37 °C vs on ice
Outline: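 HEK293-hLAT1 cells in Na⁺-free HBSS given 1 µM ¹⁴C-labelled test compound, or 1 µM L-[¹⁴C]leucine for comparison, for 1 min on ice or at 37 °C. Cell-associated radioactivity measured by scintillation counting of the lysate.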
Target sequence in this assay (Q01650 whole entry): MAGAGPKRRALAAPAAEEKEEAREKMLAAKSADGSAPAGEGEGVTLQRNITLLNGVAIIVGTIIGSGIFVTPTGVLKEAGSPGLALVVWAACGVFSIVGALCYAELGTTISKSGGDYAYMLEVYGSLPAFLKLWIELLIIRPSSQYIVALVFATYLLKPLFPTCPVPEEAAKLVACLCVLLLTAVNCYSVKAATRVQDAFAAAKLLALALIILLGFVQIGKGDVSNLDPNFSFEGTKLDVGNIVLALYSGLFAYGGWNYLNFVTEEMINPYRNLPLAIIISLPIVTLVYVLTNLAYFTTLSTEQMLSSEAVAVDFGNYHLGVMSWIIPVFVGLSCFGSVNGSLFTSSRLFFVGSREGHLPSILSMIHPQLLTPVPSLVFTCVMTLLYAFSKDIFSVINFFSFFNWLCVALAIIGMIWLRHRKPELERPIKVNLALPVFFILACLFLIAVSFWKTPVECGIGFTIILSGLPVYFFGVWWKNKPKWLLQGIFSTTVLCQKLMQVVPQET
Target sequence in this assay (P08195 103-630 partner): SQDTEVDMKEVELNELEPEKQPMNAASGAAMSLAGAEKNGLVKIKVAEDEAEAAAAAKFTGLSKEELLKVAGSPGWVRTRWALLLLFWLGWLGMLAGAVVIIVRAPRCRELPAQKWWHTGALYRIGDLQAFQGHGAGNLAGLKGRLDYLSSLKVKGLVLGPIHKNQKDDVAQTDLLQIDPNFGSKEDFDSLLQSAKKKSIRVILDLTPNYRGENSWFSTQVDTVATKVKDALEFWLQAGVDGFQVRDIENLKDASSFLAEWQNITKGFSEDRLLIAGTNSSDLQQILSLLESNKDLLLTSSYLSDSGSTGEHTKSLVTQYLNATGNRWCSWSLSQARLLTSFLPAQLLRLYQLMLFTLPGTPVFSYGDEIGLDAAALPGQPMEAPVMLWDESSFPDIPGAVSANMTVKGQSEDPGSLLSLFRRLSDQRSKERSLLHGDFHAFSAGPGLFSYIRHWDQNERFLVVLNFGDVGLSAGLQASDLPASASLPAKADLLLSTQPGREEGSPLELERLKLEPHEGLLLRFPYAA

ATB^0,+ = ATB^0,+ (Homo sapiens, UniProt Q9UN76); assay: Xenopus oocyte expression system, L-[14C]leucine uptake by ATB0,+; format: cell-based; details: 1 and 10 µM compound; 50 µM substrate; 30 min; ND96
Outline: as §3

LAT1 [4] = molecular target: T1, LAT1; assay: Inhibition of L-[14C]leucine uptake in HEK293-hLAT1 cells; format: cell-based
Outline: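 HEK293-hLAT1 cells grown 2 days on poly-D-lysine, then preincubated 10 min at 37 °C in Na⁺-free choline-HBSS (HEPES, pH 7.4). L-[¹⁴C]leucine (1–400 µM) uptake for 1 min, with test compound added from DMSO alongside the substrate at two levels (0.1/0.5 or 1/5 µM) or with DMSO alone. Cells washed ice-cold, lysed in NaOH, counted by scintillation, normalised to BCA protein. Michaelis–Menten and Lineweaver–Burk fits gave Ki; mean ± S.D., n = 4.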
Target sequence in this assay (Q01650 whole entry): as the sequence (Q01650 whole entry) above
Target sequence in this assay (P08195 103-630 partner): as the sequence (P08195 103-630 partner) above

LAT1 [5] = molecular target: T1, LAT1; assay: Sustained inhibition assay; format: cell-based; details: reduction in inhibition over first 10 min after washout relative to 0 min
Outline: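 HEK293-hLAT1 cells exposed to test compound or 0.6% DMSO control in culture medium for 30 min at 37 °C. Washed three times and kept in fresh medium for 0, 10, 20, 30 or 60 min or 24 h. Then rinsed with Na⁺-free HBSS and given 1 µM L-[¹⁴C]leucine for 1 min. Uptake taken as % of control at each time. Reduction rate = (%uptake 10 min – %uptake 0 min)/(100 – %uptake 0 min) × 100. Three independent experiments, each in quadruplicate.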
Target sequence in this assay (Q01650 whole entry): as the sequence (Q01650 whole entry) above
Target sequence in this assay (P08195 103-630 partner): as the sequence (P08195 103-630 partner) above

human LAT2 = human LAT2 (Homo sapiens, UniProt Q9UHI5); assay: Inhibition of L-[14C]alanine uptake in HEK293-hLAT2 cells; format: cell-based; details: 0.1, 1 and 10 µM compound, 1 µM L-[14C]alanine
Outline: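 Stable HEK293-hLAT2 cells were seeded at 2.4 × 10⁵ cells/well on poly-D-lysine and grown 2 days. They were pre-incubated 10 min at 37 °C in Na⁺-free HBSS (choline chloride, 25 mM HEPES, pH 7.4). Uptake of 1 µM L-[¹⁴C]alanine ran for 1 min, with test compound (from DMSO stocks) added together with substrate. Cells were washed ice-cold, lysed in 0.1 N NaOH, counted by liquid scintillation, and lysate protein was measured by BCA.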

S2-LAT1 cells = details: LAT1-expressing cells; cited from earlier work
SNAT2 = SNAT2 (Homo sapiens, UniProt Q96QD8); assay: Xenopus oocyte expression system, L-[14C]alanine uptake by SNAT2; format: cell-based; details: 1 and 10 µM compound; 50 µM substrate; 30 min; ND96
Outline: as §1

LAT4 = LAT4 (Homo sapiens, UniProt Q8N370); assay: Xenopus oocyte expression system, L-[14C]leucine uptake by LAT4; format: cell-based; details: 1 and 10 µM compound; 50 µM substrate; 30 min
Outline: as §1

HEK293-hLAT1 cells = assay: Cell proliferation assay; format: cell-based; details: Homo sapiens, 72 h, read-out: GI50 (proliferation)
Outline: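 HEK293 cells stably expressing human LAT1, kept in MEM with 10% FBS, non-essential amino acids and G418 (0.9 mg/mL) at 37 °C and 5% CO₂. Seeded at 1.5 × 10³ cells/well on poly-D-lysine and treated next day with test compound (0.003–30 µM) for 72 h. CCK-8 read-out. Inhibition = (C–T)/(C–T₀) × 100, with T₀ at 0 h. GI50 from curve fit; mean ± S.D., n = 4.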

[6] = patients with advanced solid tumors; cited from earlier work
SNAT3 = SNAT3 (Homo sapiens, UniProt Q99624); assay: Xenopus oocyte expression system, L-[14C]glutamine uptake by SNAT3; format: cell-based; details: 1 and 10 µM compound; 50 µM substrate; 30 min; ND96
Outline: as §1

ASCT1 = ASCT1 (Homo sapiens, UniProt P43007); assay: Xenopus oocyte expression system, L-[14C]alanine uptake by ASCT1; format: cell-based; details: 1 and 10 µM compound; 50 µM substrate; 30 min; ND96
Outline: as §1

LAT1 [7] = molecular target: T1, LAT1; assay: Xenopus oocyte expression system, L-[14C]leucine uptake by LAT1; format: cell-based; details: 50 µM substrate, 30 min, Na+-free
Outline: as §2
Target sequence in this assay (Q01650 whole entry): as the sequence (Q01650 whole entry) above
Target sequence in this assay (P08195 102-630 partner): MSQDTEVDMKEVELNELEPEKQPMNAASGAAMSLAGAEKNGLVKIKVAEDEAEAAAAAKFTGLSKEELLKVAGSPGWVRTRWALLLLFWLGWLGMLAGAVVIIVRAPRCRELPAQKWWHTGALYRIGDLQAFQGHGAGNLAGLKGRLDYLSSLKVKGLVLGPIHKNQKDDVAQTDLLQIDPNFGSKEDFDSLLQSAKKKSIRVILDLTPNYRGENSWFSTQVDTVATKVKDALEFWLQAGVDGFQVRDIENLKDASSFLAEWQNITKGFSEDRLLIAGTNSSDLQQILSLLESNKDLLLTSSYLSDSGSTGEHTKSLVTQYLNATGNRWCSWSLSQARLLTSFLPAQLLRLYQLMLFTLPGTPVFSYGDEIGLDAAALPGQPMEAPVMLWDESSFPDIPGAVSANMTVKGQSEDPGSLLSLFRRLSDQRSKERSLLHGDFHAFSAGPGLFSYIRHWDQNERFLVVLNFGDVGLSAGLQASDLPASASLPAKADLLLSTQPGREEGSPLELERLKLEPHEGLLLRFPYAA

TAT1 = TAT1 (Homo sapiens, UniProt Q8TF71); assay: Xenopus oocyte expression system, L-[14C]tyrosine uptake by TAT1; format: cell-based; details: 1 and 10 µM compound; 50 µM substrate; 30 min; Na+-free
Outline: as §3

SNAT1 = SNAT1 (Homo sapiens, UniProt Q9H2H9); assay: Xenopus oocyte expression system, L-[14C]alanine uptake by SNAT1; format: cell-based; details: 1 and 10 µM compound; 50 µM substrate; 30 min; ND96
Outline: as §1

HEK293-hLAT2 cells = assay: Cell proliferation assay; format: cell-based, human; details: 72 h, 0.003-30 µM
Outline: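 HEK293 cells stably expressing human LAT2, kept under G418 selection at 37 °C and 5% CO₂, were seeded at 1.5 × 10³ cells/well on poly-D-lysine. Next day they were exposed to test compound for 72 h, and cell number was read with CCK-8. Inhibition was calculated as (C – T)/(C – T₀) × 100, with T₀ taken at 0 h. GI₅₀ is the concentration giving 50% inhibition. Mean ± S.D., n = 4.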

Chain of y^+LAT1 (Q9UM01 whole entry): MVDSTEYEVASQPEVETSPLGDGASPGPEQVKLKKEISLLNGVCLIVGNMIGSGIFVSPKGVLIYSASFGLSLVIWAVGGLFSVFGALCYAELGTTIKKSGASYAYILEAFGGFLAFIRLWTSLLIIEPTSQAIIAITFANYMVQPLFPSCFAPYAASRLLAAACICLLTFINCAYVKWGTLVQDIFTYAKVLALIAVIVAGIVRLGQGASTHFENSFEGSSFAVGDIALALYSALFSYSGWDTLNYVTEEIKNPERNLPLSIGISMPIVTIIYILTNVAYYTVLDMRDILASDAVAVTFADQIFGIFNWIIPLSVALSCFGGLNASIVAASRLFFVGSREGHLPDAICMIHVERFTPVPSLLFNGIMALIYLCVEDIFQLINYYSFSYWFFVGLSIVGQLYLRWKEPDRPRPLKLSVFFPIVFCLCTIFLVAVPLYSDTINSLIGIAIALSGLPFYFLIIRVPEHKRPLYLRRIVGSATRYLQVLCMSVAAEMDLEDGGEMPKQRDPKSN
Chain of y^+LAT1 (P08195 102-630 partner): as the sequence (P08195 102-630 partner) above
Chain of SNAT3 (Q99624 whole entry): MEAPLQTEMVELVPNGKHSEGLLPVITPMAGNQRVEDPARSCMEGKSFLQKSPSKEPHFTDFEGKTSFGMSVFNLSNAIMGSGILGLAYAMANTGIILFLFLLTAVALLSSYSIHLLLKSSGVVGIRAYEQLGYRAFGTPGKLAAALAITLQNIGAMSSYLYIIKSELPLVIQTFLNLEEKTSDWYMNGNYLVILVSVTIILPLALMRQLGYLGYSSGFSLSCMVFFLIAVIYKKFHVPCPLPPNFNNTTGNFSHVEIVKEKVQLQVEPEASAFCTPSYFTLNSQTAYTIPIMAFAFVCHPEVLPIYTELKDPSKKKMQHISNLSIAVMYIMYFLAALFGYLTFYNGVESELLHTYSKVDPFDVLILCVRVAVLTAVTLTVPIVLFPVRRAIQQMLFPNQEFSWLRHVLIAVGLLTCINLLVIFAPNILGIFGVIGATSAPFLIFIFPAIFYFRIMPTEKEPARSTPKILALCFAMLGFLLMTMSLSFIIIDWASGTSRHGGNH
Chain of SNAT4 (Q969I6 whole entry): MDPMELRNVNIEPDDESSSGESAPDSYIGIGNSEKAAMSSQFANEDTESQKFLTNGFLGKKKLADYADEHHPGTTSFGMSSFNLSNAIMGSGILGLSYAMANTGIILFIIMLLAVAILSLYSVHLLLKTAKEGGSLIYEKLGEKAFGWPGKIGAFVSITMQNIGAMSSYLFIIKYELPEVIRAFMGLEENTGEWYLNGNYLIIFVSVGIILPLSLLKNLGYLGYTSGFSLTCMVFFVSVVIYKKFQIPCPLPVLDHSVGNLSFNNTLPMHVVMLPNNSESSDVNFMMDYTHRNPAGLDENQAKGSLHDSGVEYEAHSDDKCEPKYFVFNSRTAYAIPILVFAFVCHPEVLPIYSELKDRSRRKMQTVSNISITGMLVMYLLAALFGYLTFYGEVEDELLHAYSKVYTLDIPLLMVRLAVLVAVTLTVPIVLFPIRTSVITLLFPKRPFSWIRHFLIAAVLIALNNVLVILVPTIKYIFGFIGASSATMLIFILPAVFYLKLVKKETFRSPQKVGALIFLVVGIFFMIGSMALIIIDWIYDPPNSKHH
Chain of ASCT1 (P43007 whole entry): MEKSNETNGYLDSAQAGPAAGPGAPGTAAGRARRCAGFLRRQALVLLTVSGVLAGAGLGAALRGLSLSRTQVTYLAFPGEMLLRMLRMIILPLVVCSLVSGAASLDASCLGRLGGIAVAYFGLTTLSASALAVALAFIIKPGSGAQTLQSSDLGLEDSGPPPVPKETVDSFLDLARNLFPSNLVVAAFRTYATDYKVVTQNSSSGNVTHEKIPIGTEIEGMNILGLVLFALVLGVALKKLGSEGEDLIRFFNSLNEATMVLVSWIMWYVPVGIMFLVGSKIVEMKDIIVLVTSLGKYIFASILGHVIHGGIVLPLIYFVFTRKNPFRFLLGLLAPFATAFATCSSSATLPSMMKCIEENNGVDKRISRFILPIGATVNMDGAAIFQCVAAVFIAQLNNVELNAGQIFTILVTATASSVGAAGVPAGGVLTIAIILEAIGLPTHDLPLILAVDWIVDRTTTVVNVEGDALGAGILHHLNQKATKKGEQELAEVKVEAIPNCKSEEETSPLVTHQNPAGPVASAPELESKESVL
Chain of LAT4 (Q8N370 whole entry): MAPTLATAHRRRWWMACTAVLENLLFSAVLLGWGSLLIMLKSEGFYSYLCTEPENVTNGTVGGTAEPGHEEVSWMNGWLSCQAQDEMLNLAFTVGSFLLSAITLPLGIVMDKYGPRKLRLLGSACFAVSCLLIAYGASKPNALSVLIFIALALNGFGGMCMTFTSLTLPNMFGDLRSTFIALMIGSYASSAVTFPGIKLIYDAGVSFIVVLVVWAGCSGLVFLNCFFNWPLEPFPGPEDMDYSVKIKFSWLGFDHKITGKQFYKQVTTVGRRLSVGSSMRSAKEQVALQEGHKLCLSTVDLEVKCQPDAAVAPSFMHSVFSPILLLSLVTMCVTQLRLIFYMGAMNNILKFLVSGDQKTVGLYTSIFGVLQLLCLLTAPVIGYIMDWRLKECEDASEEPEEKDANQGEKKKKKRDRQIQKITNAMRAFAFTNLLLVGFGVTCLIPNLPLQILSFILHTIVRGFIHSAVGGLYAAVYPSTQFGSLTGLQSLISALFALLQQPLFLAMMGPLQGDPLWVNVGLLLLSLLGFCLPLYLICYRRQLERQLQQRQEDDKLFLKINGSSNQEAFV

## NC1(C(=O)O)CC2CCC1C2 (centres unmarked) [BCH]
[1]
  Transporters inhibited: inhibit not only all system L transporters (LAT1, LAT2, LAT3, LAT4) but also B^0AT1 (system B^0) and ATB^0,+ (system B^0,+)

## Nc1cc(COc2c(Cl)cc(C[C@H](N)C(=O)O)cc2Cl)c2oc(-c3ccccc3)nc2c1 [nanvuranlat, (2S)-2-amino-3-[4-[(5-amino-2-phenyl-1,3-benzoxazol-7-yl)methoxy]-3,5-dichlorophenyl]propanoic acid]
LAT2
  Inhibition of LAT2-mediated L-[14C]alanine uptake: neither nanvuranlat nor N-acetyl-nanvuranlat inhibited
SNAT4
  Inhibition of SNAT4-mediated L-[14C]alanine uptake: non-significant trend towards inhibition
LAT3
  Inhibition of LAT3-mediated L-[14C]leucine uptake: no inhibitory effects
y^+LAT2
  Inhibition of y+LAT2-mediated L-[14C]leucine uptake: Neither compound inhibited
B^0AT1
  Inhibition of B0AT1-mediated L-[14C]leucine uptake: Neither compound inhibited
y^+LAT1
  Inhibition of y+LAT1-mediated L-[14C]leucine uptake: Neither compound inhibited
S2-LAT2 cells
  Growth inhibition of S2-LAT2 cells: minimal effects
ASCT2
  Inhibition of ASCT2-mediated L-[14C]alanine uptake: no significant inhibition
[2]
  Metabolism: rapidly metabolized to its N-acetyl derivative in the liver
b^0,+
  Inhibition of b0,+-mediated L-[14C]cystine uptake: Neither compound inhibited
SNAT5
  Inhibition of SNAT5-mediated L-[14C]glutamine uptake: no significant inhibition
Biliary tract cancer
  Primary endpoint (progression-free survival): met its primary endpoint of improving progression-free survival
LAT1 [3]
  Temperature dependence of cell-associated radioactivity (transport by LAT1): not transported by LAT1
ATB^0,+
  Inhibition of ATB0,+-mediated L-[14C]leucine uptake: Neither compound inhibited
LAT1 [4]
  Ki: 0.0387 ± 0.0051 µM
LAT1 [4]; 0.1, 1 and 10 µM compound, 1 µM L-[14C]leucine, HEK293-hLAT1
  Inhibition of LAT1-mediated L-[14C]leucine uptake: inhibited LAT1 in a concentration-dependent manner
LAT1 [4]; HEK293-hLAT1, L-[14C]leucine
  Mode of LAT1 inhibition (Lineweaver-Burk plot): competitive inhibitors
LAT1 [5]
  Inhibition reduction rate: 29.8%
Human LAT2
  Inhibition of LAT2-mediated L-[14C]alanine uptake: neither compound exhibited inhibitory effects on LAT2
S2-LAT1 cells
  Growth inhibition of S2-LAT1 cells: potently inhibited the growth
SNAT2
  Inhibition of SNAT2-mediated L-[14C]alanine uptake: no significant inhibition
LAT4
  Inhibition of LAT4-mediated L-[14C]leucine uptake: no inhibitory effects
HEK293-hLAT1 cells
  GI50: 1.83 ± 0.31 µM
[6]
  Safety profile in clinical trials: acceptable safety profile
SNAT3
  Inhibition of SNAT3-mediated L-[14C]glutamine uptake: no significant inhibition
ASCT1
  Inhibition of ASCT1-mediated L-[14C]alanine uptake: no significant inhibition
LAT1 [7]; 1 µM compound
  Inhibition of LAT1-mediated L-[14C]leucine uptake: significantly inhibited
LAT1 [7]; 10 µM compound
  Inhibition of LAT1-mediated L-[14C]leucine uptake: significantly inhibited
TAT1
  Inhibition of TAT1-mediated L-[14C]tyrosine uptake: Neither compound inhibited
SNAT1
  Inhibition of SNAT1-mediated L-[14C]alanine uptake: no significant inhibition
HEK293-hLAT2 cells
  Inhibition of proliferation: neither compound exhibited an inhibitory effect
